Reference: ChEMBL document CHEMBL4480402, “3,3'-Disubstituted 5,5'-Bi(1,2,4-triazine) Derivatives with Potent in Vitro and in Vivo Antimalarial Activity” (J Med Chem, 2019)
≈ marks a conversion by molar mass, not a printed value.

Assays:
[1] = Kinetic solubility of the compound in HCL buffer at pH 2 after 30 mins by nephelometry; assay type: physicochemical; conditions: read-out: Kinetic_solubility
Summary of the method: (§1)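 Kinetic aqueous solubility determined by nephelometry.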

[2] = Kinetic solubility of the compound in phosphate buffer at pH 6.5 after 30 mins by nephelometry; assay type: physicochemical; conditions: read-out: Kinetic_solubility; summary of the method: as §1
[3] = Apparent permeability across basolateral to apical side in human Caco2 cells assessed as mass balance; assay type: ADME, cell-based; conditions: Caco-2, read-out: permeability
[4] = Apparent permeability across apical to basolateral side in human Caco2 cells; assay type: ADME, cell-based; conditions: Caco-2
[5] = Plasma concentration in Swiss mouse at […], iv via bolus administration measured up to 30 mins; assay type: ADME, organism-based
[6] = Apparent permeability across apical to basolateral side in human Caco2 cells assessed as mass balance; assay type: ADME, cell-based; conditions: Caco-2, read-out: permeability
[7] = Plasma concentration in Swiss mouse at […], po via gavage administration measured up to 30 mins; assay type: ADME, organism-based; conditions: in vivo, 0.5 h
[8] = Plasma concentration in Swiss mouse at 30 mg/kg, po via gavage administration measured at 60 to 120 mins; assay type: ADME, organism-based; conditions: in vivo
Summary of the method: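 Non-fasted male Swiss outbred mice (24–33 g) with free access to food and water, two mice per dose. Dosed by bolus tail-vein IV injection or oral gavage. Blood taken up to 24 h by submandibular bleed or terminal cardiac puncture into tubes with heparin and a stabilization cocktail, at most two samples per mouse. Plasma stored at -20 °C until analysis.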

Row | SMILES | solubility kinetic at 0.5 h [1] | solubility kinetic at 0.5 h [2] | other results
1 | CSc1nncc(-c2cnnc(OCCN(C)C)n2)n1 | 25 to 50 µg/mL (≈ 85.2 to 170 µM) | 50 to 100 µg/mL (≈ 170 to 341 µM) | 
2 | COc1nncc(-c2cnnc(OC)n2)n1 | > 100 µg/mL | 50 to 100 µg/mL (≈ 227 to 454 µM) | 
3 | CCCCSc1nncc(-c2cnnc(SCCCC)n2)n1 | < 1.6 µg/mL | < 1.6 µg/mL | 
4 | COCCSc1nncc(-c2cnnc(SCCOC)n2)n1 | 12.5 to 25 µg/mL (≈ 36.7 to 73.4 µM) | 12.5 to 25 µg/mL (≈ 36.7 to 73.4 µM) | 
5 | CSc1nncc(-c2cnnc(SC3CCCC3)n2)n1 | 6.3 to 12.5 µg/mL (≈ 20.6 to 40.8 µM) | 6.3 to 12.5 µg/mL (≈ 20.6 to 40.8 µM) | 
6 | OCCCSc1nncc(-c2cnnc(SCCCO)n2)n1 | 25 to 50 µg/mL (≈ 73.4 to 147 µM) | 60 to 100 µg/mL (≈ 176 to 294 µM) | 
7 | CSc1nncc(-c2cnnc(SCCCO)n2)n1 | 50 to 100 µg/mL (≈ 169 to 337 µM) | 50 to 100 µg/mL (≈ 169 to 337 µM) | 

The next lines start with results.

Row | solubility kinetic at 0.5 h [1] | solubility kinetic at 0.5 h [2] | SMILES | other results
8 | 6.3 to 12.5 µg/mL (≈ 25 to 49.5 µM) | 3.1 to 6.3 µg/mL (≈ 12.3 to 25 µM) | CSc1nncc(-c2cnnc(SC)n2)n1 | 
9 | 3.1 to 6.3 µg/mL (≈ 10.1 to 20.4 µM) | 3.1 to 6.3 µg/mL (≈ 10.1 to 20.4 µM) | CCCSc1nncc(-c2cnnc(SCCC)n2)n1 | 
10 | 6.3 to 12.5 µg/mL (≈ 20.4 to 40.4 µM) | 6.3 to 12.5 µg/mL (≈ 20.4 to 40.4 µM) | CSc1nncc(-c2cnnc(SCCN(C)C)n2)n1 | recovery [3]: 90%; Papp A→B [4]: 49 ×10⁻⁶ cm/s; concentration at 0.5 h [5]: > 20 nM; recovery [6]: 85%; Drug uptake [7]: Not Active; Drug uptake [8]: Active
11 | 1.6 to 3.1 µg/mL (≈ 4.75 to 9.21 µM) | 1.6 to 3.1 µg/mL (≈ 4.75 to 9.21 µM) | CC(C)CSc1nncc(-c2cnnc(SCC(C)C)n2)n1 | 
